The IC50 is the midpoint of a concentration-inhibition curve.

The values below come from PubChem BioAssay AID623918 (The Scripps Research Institute Molecular Screening Center, 2012).

Bounds are passed on as bounds.

The assay relates to E. coli V66 Hfr conjugation, recombinant frequency by colony plating. Kind of assay: reduction of Hfr conjugational recombinant frequency – colony formation, V66 E. coli, provider lab, counter-screen for AddAB inhibitor project, late-stage follow-up (AID 623918). An outline of the steps: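 System: E. coli conjugation, F- recipient cells mated with Hfr donor cells. Compound: 5 doses, 0.03–100 µM. Incubation: 1 h recipient growth, 30 min mating, 1.5 h compound exposure. Detection: colony counting after differential plating for His+ StrR recombinants, viability on non-selective plates.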
Background: A counterscreen serves to expose hits that act by an unwanted route or on another target.
As for `CCn1cc(C(=O)O)c(=O)c2cc(F)c(N3CCN(C(=S)Nc4cccc(C(F)(F)F)c4)CC3)cc21`, the IC50 was < 1 µM.

As to `O=C(NCc1cccnc1)c1ccc([N+](=O)[O-])o1`, the IC50 is < 0.1 µM.

On to `C=CCn1c(Sc2ncc([N+](=O)[O-])s2)n[nH]c1=O`, for which the IC50 is < 1 µM.

Take `CCn1cc(C(=O)O)c(=O)c2cnc(N3CCN(C(=S)Nc4ccccc4C(F)(F)F)CC3)nc21`: the IC50 was < 1 µM.

On to `CCn1cc(C(=O)O)c(=O)c2cnc(N3CCNCC3)nc21`, for which the IC50 is < 0.1 µM.

Consider `O=C(Nc1ncccn1)c1ccc([N+](=O)[O-])o1`, for which the IC50 is 0.03 µM.

Turning to `CCn1cc(C(=O)O)c(=O)c2cnc(N3CCN(C(=S)Nc4cccc(C(F)(F)F)c4)CC3)nc21`, the IC50 is 0.1 µM.
